We go through one compound from ChEMBL document CHEMBL1121913, “Inactivation of liver alcohol dehydrogenases and inhibition of ethanol metabolism by ambivalent active-site-directed reagents” (J Med Chem, 1981).

Data set [1] can be described thus: The compound was tested for the ability to inactivate rat liver alcohol dehydrogenase in the absence of NAD+K. In outline:
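Rat liver enzyme purified 15-fold ((NH₄)₂SO₄ 35–75%, DEAE-cellulose). Inactivation with 0.2 mM reagent, 0.1 M pyrophosphate buffer pH 8, 25 °C, enzyme near 0.2 mg/mL; NAD⁺ preincubated 1 min with enzyme before reagent addition. Apparent second-order constants computed on assumption of first-order dependence on reagent.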

A short description of data set [2]: Toxic effect in mice. Type of data set: toxicity, organism-based. The conditions noted are these: mouse, in vivo. The essentials:
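Male Swiss-Webster mice (20–25 g); single i.p. dose of compound suspended in sterile 0.9% saline. Acute lethality scored over 24 h; LD₅₀ with limits at p ≤ 0.05 from three doses on 15 mice.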

The nature of data set [3]: Toxic effect in rats. The format is toxicity, organism-based. The conditions noted are these: rat, in vivo. The essentials:
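Male Sprague-Dawley rats (160–200 g), two per dose; single i.p. dose of compound suspended in sterile 0.9% saline. Acute lethality scored over 24 h after dosing.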

Data set [4] has as its target T1, Alcohol dehydrogenase (Homo sapiens) (UniProt P07327+P08319+P00325+P00326+P40394+P11766+P28332). Kind of data set: The compound was tested for the ability to inactivate human liver alcohol dehydrogenase in the absence of NAD+K. The essentials: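 Human liver ADH purified by CM- and DEAE-cellulose chromatography and (NH₄)₂SO₄ precipitation, with 5% ethanol removed by dialysis. Enzyme about 0.2 mg/mL with 0.2 mM reagent in 0.1 M Na₂P₂O₇, pH 8, 25 °C, no coenzyme. Apparent second-order rate constant assumes first order in reagent.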

The test system of data set [5] is Mus musculus. Kind of data set: Percent inhibition of rate of ethanol metabolism in mice at dose 0.13 mmol/kg. Type of data set: functional. The essentials:
(§1)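 Fed male Swiss-Webster mice (20–25 g), four or five per group; compound suspended in sterile 0.9% saline, single i.p. dose 22–24 h before i.p. ethanol 3 g/kg (40% w/v in saline). Tail-vein blood ethanol by GC (1-propanol internal standard); elimination rate = β slope × dose/extrapolated zero-time level. Liver ADH afterwards: homogenate activity with ethanol/NAD⁺ minus 10 mM pyrazole control, per mg protein.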

The target in data set [6] is T1, Alcohol dehydrogenase (Homo sapiens). Kind of data set: The compound was tested for the ability to inactivate human liver alcohol dehydrogenase in the presence of 1 mM NAD+k. In outline:
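Human liver ADH, purified on carboxymethyl- and DEAE-cellulose plus (NH₄)₂SO₄ (60%) with 5% ethanol throughout, ethanol dialysed out. Inactivation at 25 °C in 0.1 M Na₂P₂O₇, pH 8, enzyme about 0.2 mg/mL, 0.2 mM reagent; NAD⁺ added 1 min before reagent where used. Apparent second-order constant calculated assuming first order in reagent.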

Data set [7] deals with T2, Alcohol dehydrogenase (Equus caballus) (UniProt P00327+P00328). Kind of data set: The compound was tested for the ability to inactivate horse liver alcohol dehydrogenase in the absence of NAD+k.
Data set [8] concerns Rattus norvegicus. As to the kind of experiment: Percent inhibition of rate of ethanol metabolism in rats at dose 0.13 mmol/kg. The format is functional. In outline:
(§2)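 Male Sprague-Dawley rats (160–200 g), two per experiment; compound suspended in sterile 0.9% saline, single i.p. dose 22–24 h before i.p. ethanol 2 g/kg (40% w/v in saline). Tail-vein blood ethanol by GC (1-propanol internal standard); elimination rate = β slope × dose/extrapolated zero-time level. Liver ADH afterwards: homogenate activity with ethanol/NAD⁺ minus 10 mM pyrazole control, per mg protein.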

Data set [9] deals with T2, Alcohol dehydrogenase (Equus caballus). As to the kind of experiment: The compound was tested for the ability to inactivate horse liver alcohol dehydrogenase in the presence of 1 mM NAD+k.
The nature of data set [10]: The compound was tested for the ability to inactivate mouse liver alcohol dehydrogenase in the absence of NAD+K. The essentials:
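Mouse liver ADH, fourfold purified ((NH₄)₂SO₄ 45–65% cut, DEAE-cellulose), incubated at about 0.2 mg/mL with 0.2 mM reagent in 0.1 M Na₂P₂O₇ pH 8, 25 °C; coenzyme, when present, added 1 min before inactivator. Apparent second-order rate constant derived assuming reaction first order in reagent.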

Data set [11] in a line: The compound was tested for the ability to inactivate mouse liver alcohol dehydrogenase in the presence of 1 mM NAD+K; Slow inactivation.
For data set [12], the system named is Mus musculus. Kind of data set: Percent inhibition of recovery of rotarod performance in mice at dose 0.13 mmol/kg. The format is functional. In outline: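 Mice trained to hang on a 2-cm rod rotating at 7 rpm, two 15-min periods. Reagent given ip 22 h before ethanol 3 g/kg; five mice per dose, five vehicle controls. Impairment = 100(15 − minutes on rod)/15, probit-transformed; t1/2 for regaining 50% performance by regression. Inhibition = [t1/2(treated) − t1/2(control)]/t1/2(treated).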

Data set [13] is described as follows: Percent inhibition of Alcohol dehydrogenase activity in rat liver at dose 0.13 mmol/kg. The format is tissue-based. The essentials: as §2
Data set [14] can be described thus: Percent inhibition of Alcohol dehydrogenase activity in mice liver at dose 0.13 mmol/kg. The format is tissue-based. The essentials:
as §1

With `NC(=O)CBr`, the Rate constant in data set [1] was found to be 5.3 M⁻¹ min⁻¹; in [4] it was 2.9 M⁻¹ min⁻¹; in [6] it was 2.9 M⁻¹ min⁻¹; in [7], 1.6 M⁻¹ min⁻¹; in data set [9], 0.01 M⁻¹ min⁻¹; in [10], 8.8 M⁻¹ min⁻¹. Besides, the Rate constant result in data set [11] is “Slow inactivation”. The LD50 in data set [2] and in data set [3] was 270 µmol/kg throughout. Further, the inhibition in vivo at 130 µmol/kg in data set [5] was found to be 18%; in data set [8] it was 11%; in data set [12], 28%. For the same compound, the inhibition in [13] was found to be 0%; in [14], 27%.
